Reference: ChEMBL document CHEMBL3259751, “A rational design strategy of the novel topoisomerase II inhibitors for the synthesis of the 4-O-(2-pyrazinecarboxylic)-4'-demethylepipodophyllotoxin with antitumor activity by diminishing the relaxation reaction of topoisomerase II-DNA decatenation” (Bioorg Med Chem, 2014)
The source made the active and inactive calls. No cut-off for these calls is given here.

How the values were obtained:
[1] = system: HeLa; experiment: Cell cycle arrest in human HeLa cells assessed as accumulation at G0/G1 phase at 1 uM after 24 hrs by propidium iodide staining-based flow cytometry (reference value: 37.26 %); format: functional
[2] = system: A549; experiment: Cytotoxicity against human A549 cells after 48 hrs by MTT assay; format: functional, cell-based; details: for IC50: A549, 48 h
Method in brief: (§1)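 Cells seeded at 3500–13,000 per well. A549, HeLa and HepG2 were grown in DMEM and BGC-823 in RPMI 1640, each with 10% CS plus penicillin/streptomycin, at 37 °C and 5% CO₂. Drug exposure lasted 2 days, followed by MTT readout at A₄₉₂, with untreated controls at 0.6–0.8. IC50 was the concentration cutting absorbance by 50%, interpolated by sigmoidal nonlinear regression. Run in triplicate.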

[3] = system: HeLa; experiment: Induction of apoptosis in human HeLa cells assessed as early apoptotic cells at 5 uM after 48 hrs by Annexin V/propidium iodide staining-based flow cytometry (reference value: 2.7 %); format: functional
[4] = system: HepG2; experiment: Selectivity ratio of etoposide IC50 to compound IC50 for human HepG2 cells after 48 hrs by MTT assay; format: functional
[5] = system: HeLa; experiment: Induction of apoptosis in human HeLa cells assessed as early apoptotic cells at 1 uM after 48 hrs by Annexin V/propidium iodide staining-based flow cytometry (reference value: 2.7 %); format: functional
[6] = Cytotoxicity against human HL-7702 cells after 48 hrs by MTT assay relative to etoposide; format: functional, L02
[7] = system: HepG2; experiment: Cytotoxicity against human HepG2 cells after 48 hrs by MTT assay; format: functional, cell-based; details: for IC50: HepG2, 48 h; method in brief: as §1
[8] = system: HeLa; experiment: Induction of apoptosis in human HeLa cells assessed as late apoptotic cells at 10 uM after 48 hrs by Annexin V/propidium iodide staining-based flow cytometry (reference value: 2.3 %); format: functional
[9] = system: HeLa; experiment: Induction of apoptosis in human HeLa cells assessed as late apoptotic cells at 1 uM after 48 hrs by Annexin V/propidium iodide staining-based flow cytometry (reference value: 2.3 %); format: functional
[10] = molecular target: DNA topoisomerase 2-alpha (Homo sapiens) (UniProt P11388); experiment: Inhibition of human DNA topoisomerase-2 using kDNA as substrate assessed as inhibition of DNA relaxation at 1 to 10 uM after 60 mins by agarose gel electrophoresis
Sequence of DNA topoisomerase 2-alpha (Homo sapiens) (P11388 whole entry): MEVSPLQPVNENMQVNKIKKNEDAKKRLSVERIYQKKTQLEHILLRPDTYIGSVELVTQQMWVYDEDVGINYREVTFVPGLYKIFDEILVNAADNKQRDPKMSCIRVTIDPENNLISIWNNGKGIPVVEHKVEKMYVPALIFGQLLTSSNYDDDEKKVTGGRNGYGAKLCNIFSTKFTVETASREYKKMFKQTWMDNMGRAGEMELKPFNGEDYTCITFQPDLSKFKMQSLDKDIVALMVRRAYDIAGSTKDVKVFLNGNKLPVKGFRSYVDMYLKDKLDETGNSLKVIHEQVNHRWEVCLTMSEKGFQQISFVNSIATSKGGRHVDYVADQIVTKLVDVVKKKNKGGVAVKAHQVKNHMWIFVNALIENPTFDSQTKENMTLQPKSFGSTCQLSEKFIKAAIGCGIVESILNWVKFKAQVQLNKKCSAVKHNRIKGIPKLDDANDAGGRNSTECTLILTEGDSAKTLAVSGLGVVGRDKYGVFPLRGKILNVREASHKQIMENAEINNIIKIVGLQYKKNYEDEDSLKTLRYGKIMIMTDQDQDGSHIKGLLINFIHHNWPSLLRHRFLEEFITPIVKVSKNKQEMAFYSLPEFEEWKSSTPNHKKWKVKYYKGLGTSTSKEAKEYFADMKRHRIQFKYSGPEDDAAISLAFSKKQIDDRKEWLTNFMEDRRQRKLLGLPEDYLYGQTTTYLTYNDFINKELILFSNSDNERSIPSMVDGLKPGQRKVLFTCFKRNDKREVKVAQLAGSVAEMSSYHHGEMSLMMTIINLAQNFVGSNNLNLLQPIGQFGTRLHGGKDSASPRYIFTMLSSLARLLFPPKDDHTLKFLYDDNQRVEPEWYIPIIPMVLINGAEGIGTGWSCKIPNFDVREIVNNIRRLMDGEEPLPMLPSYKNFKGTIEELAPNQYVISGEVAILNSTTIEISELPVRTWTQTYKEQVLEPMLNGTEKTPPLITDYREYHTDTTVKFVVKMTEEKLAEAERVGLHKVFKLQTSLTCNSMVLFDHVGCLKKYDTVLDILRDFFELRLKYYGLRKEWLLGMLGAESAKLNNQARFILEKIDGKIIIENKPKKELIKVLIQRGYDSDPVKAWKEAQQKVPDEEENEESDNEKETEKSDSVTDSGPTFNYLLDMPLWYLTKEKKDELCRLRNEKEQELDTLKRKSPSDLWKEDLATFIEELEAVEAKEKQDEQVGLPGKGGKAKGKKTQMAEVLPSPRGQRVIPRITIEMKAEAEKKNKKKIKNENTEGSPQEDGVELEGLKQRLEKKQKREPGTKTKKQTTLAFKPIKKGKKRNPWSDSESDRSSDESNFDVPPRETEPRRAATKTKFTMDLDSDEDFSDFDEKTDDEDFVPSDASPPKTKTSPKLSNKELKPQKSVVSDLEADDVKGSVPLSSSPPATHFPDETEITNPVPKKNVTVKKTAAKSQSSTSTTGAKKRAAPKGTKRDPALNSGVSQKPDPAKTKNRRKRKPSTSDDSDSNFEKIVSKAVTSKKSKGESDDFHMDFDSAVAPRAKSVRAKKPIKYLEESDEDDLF

[11] = system: HeLa; experiment: Induction of apoptosis in human HeLa cells assessed as late apoptotic cells at 5 uM after 48 hrs by Annexin V/propidium iodide staining-based flow cytometry (reference value: 2.3 %); format: functional
[12] = (§2) Cytotoxicity against human BGC823 cells after 48 hrs by MTT assay; format: functional, cell-based; details: BGC-823, 48 h; method in brief: as §1
[13] = system: BGC-823; experiment: Selectivity ratio of etoposide IC50 to compound IC50 for human BGC823 cells after 48 hrs by MTT assay; format: functional
[14] = system: HeLa; experiment: Cell cycle arrest in human HeLa cells after 24 hrs by propidium iodide staining-based flow cytometry; format: functional
[15] = system: HeLa; experiment: Cell cycle arrest in human HeLa cells assessed as accumulation at G2/M phase at 5 uM after 24 hrs by propidium iodide staining-based flow cytometry (reference value: 5.29 %); format: functional
[16] = system: HeLa; experiment: Cell cycle arrest in human HeLa cells assessed as accumulation at G2/M phase at 0.5 uM after 24 hrs by propidium iodide staining-based flow cytometry (reference value: 5.29 %); format: functional
[17] = system: HeLa; experiment: Induction of apoptosis in human HeLa cells after 48 hrs by Annexin V/propidium iodide staining-based flow cytometry; format: functional, cell-based
[18] = system: HeLa; experiment: Induction of apoptosis in human HeLa cells assessed as early apoptotic cells at 10 uM after 48 hrs by Annexin V/propidium iodide staining-based flow cytometry (reference value: 2.7 %); format: functional
[19] = system: HeLa; experiment: Selectivity ratio of etoposide IC50 to compound IC50 for human HeLa cells after 48 hrs by MTT assay; format: functional
[20] = system: HeLa; experiment: Cytotoxicity against human HeLa cells after 48 hrs by MTT assay; format: functional, cell-based; method in brief: as §1
[21] = system: HeLa; experiment: Cell cycle arrest in human HeLa cells assessed as accumulation at G0/G1 phase at 0.5 uM after 24 hrs by propidium iodide staining-based flow cytometry (reference value: 37.26 %); format: functional
[22] = Cytotoxicity against human HL-7702 cells after 48 hrs by MTT assay; format: cell-based, L02; details: for IC50: Homo sapiens, L02, 48 h; for Activity: human, l02, 48 h
[23] = Octanol-water partition coefficient, log P of the compound; format: physicochemical
Method in brief: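 Partitioning between 1-octanol and water. The compound concentration was measured in each phase, and logP was calculated as the log of the 1-octanol concentration over the water concentration. The water concentration was corrected by an index-error factor, Y = 2.555.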

[24] = system: HeLa; experiment: Cell cycle arrest in human HeLa cells assessed as accumulation at G2/M phase at 1 uM after 24 hrs by propidium iodide staining-based flow cytometry (reference value: 5.29 %); format: functional
[25] = system: HeLa; experiment: Cell cycle arrest in human HeLa cells assessed as accumulation at G0/G1 phase at 5 uM after 24 hrs by propidium iodide staining-based flow cytometry (reference value: 37.26 %); format: functional
[26] = system: A549; experiment: Selectivity ratio of etoposide IC50 to compound IC50 for human A549 cells after 48 hrs by MTT assay; format: functional
[27] = system: BGC-823; experiment: Selectivity ratio of etoposide IC50 to compound IC50 for human BGC823 cells; format: functional
[28] = system: HepG2; experiment: Selectivity ratio of etoposide IC50 to compound IC50 for human HepG2 cells; format: functional
[29] = system: A549; experiment: Cytotoxicity against human A549 cells; format: functional, cell-based; method in brief: as §1
[30] = system: A549; experiment: Selectivity ratio of etoposide IC50 to compound IC50 for human A549 cells; format: functional
[31] = Cytotoxicity against human BGC823 cells; format: functional, cell-based; details: BGC-823; method in brief: as §1
[32] = system: HepG2; experiment: Cytotoxicity against human HepG2 cells; format: functional, cell-based; method in brief: as §1
[33] = system: BGC-823; experiment: as §2; format: functional, cell-based; method in brief: as §1

SMILES | IC50 [2] | Activity [6] | IC50 [7] | IC50 [12] | IC50 [20] | IC50 [22] | Activity [22] | logP [23] | other results
COc1cc([C@@H]2c3cc4c(cc3[C@@H](OC(=O)c3cnccn3)[C@H]3COC(=O)[C@H]23)OCO4)cc(OC)c1O | 3.83 µM | 114% | 1.21 µM | 4.15 µM | 0.6 µM | 52.4 µM | Dose-dependent effect | 0.33 | Activity [1]: 5.49%; Activity [3]: 10.3%; Ratio IC50 [4]: 12; Activity [5]: 4.2%; Activity [8]: 45.5%; Activity [9]: 7.2%; inhibition [10]: Active; Activity [11]: 30.1%; Ratio IC50 [13]: 6; Activity [14]: Dose-dependent effect; Activity [15]: 66.85%; Activity [16]: 19.88%; Activity [17]: Dose-dependent effect; Activity [18]: 10.8%; Ratio IC50 [19]: 66; Activity [21]: 39.65%; Activity [24]: 60.96%; Activity [25]: 4.01%; Ratio IC50 [26]: 16
COc1cc([C@@H]2c3cc4c(cc3[C@@H](Sc3nc[nH]n3)[C@H]3COC(=O)[C@H]23)OCO4)cc(OC)c1O |  |  |  |  |  |  |  |  | Ratio IC50 [27]: 91; Ratio IC50 [28]: 2.73; IC50 [29]: 0.76 µM; Ratio IC50 [30]: 221; IC50 [31]: 0.28 µM; IC50 [32]: 0.42 µM
COc1cc([C@@H]2c3cc4c(cc3[C@@H](NC(=O)c3cc(O)c(O)c(O)c3)[C@H]3COC(=O)[C@H]23)OCO4)cc(OC)c1O | 33.5 µM |  | 27.4 µM | 24.2 µM | 22.3 µM | 14.8 µM | Dose-dependent effect | 0.29 | 
COc1cc([C@@H]2c3cc4c(cc3[C@@H](NC(=O)c3cnc(C)cn3)[C@H]3COC(=O)[C@H]23)OCO4)cc(OC)c1O | 18.7 µM |  | 6.78 µM | 3.49 µM | 16.1 µM | 20.7 µM | Dose-dependent effect | 0.59 | 
COc1cc([C@@H]2c3cc4c(cc3[C@@H](NC(=O)c3cnccn3)[C@H]3COC(=O)[C@H]23)OCO4)cc(OC)c1O | 16.5 µM | 117% | 6.64 µM | 14.4 µM | 10.8 µM | 53.6 µM | Dose-dependent effect | 0.43 | 
COc1cc([C@@H]2c3cc4c(cc3[C@@H](O[C@@H]3O[C@@H]5CO[C@@H](C)O[C@H]5[C@H](O)[C@H]3O)[C@H]3COC(=O)[C@H]23)OCO4)cc(OC)c1O [ETOPOSIDE] | 67.2 µM |  | 15.3 µM | 30.7 µM | 59.4 µM | 24.6 µM | Dose-dependent effect | 0.52 | Activity [2]: Dose-dependent effect; Activity [7]: Dose-dependent effect; inhibition [10]: Active; IC50 [29]: 168 µM; Activity [33]: Dose-dependent effect; Activity [20]: Dose-dependent effect; IC50 [31]: 25.7 µM; IC50 [32]: 1.15 µM
COc1cc([C@@H]2c3cc4c(cc3[C@@H](OC(=O)c3cn(C5CC5)c5cc(Cl)c(F)cc5c3=O)[C@H]3COC(=O)[C@H]23)OCO4)cc(OC)c1O | 10.1 µM | 70% | 16 µM | 17.4 µM | 0.6 µM | 41.8 µM | Dose-dependent effect | 0.69 | 
COc1cc([C@@H]2c3cc4c(cc3[C@@H](OC(=O)Cn3cnc5c3c(=O)n(C)c(=O)n5C)[C@H]3COC(=O)[C@H]23)OCO4)cc(OC)c1O | 6.91 µM | 54% | 7.91 µM | 2 µM | 0.65 µM | 38 µM | Dose-dependent effect | 0.43 | 
COc1cc([C@@H]2c3cc4c(cc3[C@@H](NC(=O)Cn3cnc5c3c(=O)n(C)c(=O)n5C)[C@H]3COC(=O)[C@H]23)OCO4)cc(OC)c1O | 7.32 µM | 106% | 2.35 µM | 5.88 µM | 3.18 µM | 50.8 µM | Dose-dependent effect | 0.56 | 
COc1cc([C@@H]2c3cc4c(cc3[C@@H](OC(=O)c3ccc5ccccc5n3)[C@H]3COC(=O)[C@H]23)OCO4)cc(OC)c1O | 19.2 µM |  | 9.18 µM | 28.8 µM | 20.5 µM | 20.1 µM | Dose-dependent effect | 0.8 | 
COc1cc([C@@H]2c3cc4c(cc3[C@@H](OC(=O)c3cnc(C)cn3)[C@H]3COC(=O)[C@H]23)OCO4)cc(OC)c1O | 10.5 µM |  | 14.2 µM | 1.5 µM | 9.56 µM | 18.6 µM | Dose-dependent effect | 0.38 | 
COc1cc([C@@H]2c3cc4c(cc3[C@@H](O)[C@H]3COC(=O)[C@H]23)OCO4)cc(OC)c1O [4'-DEMETHYLEPIPODOPHYLLOTOXIN] | 52.1 µM |  | 18.7 µM | 21.3 µM | 16 µM | 13 µM | Dose-dependent effect | 0.73 | Activity [2]: Dose-dependent effect; Activity [7]: Dose-dependent effect; Activity [33]: Dose-dependent effect; Activity [20]: Dose-dependent effect
